# JNK3 blocker: blocks human JNK3 kinase activity. P53779. 60,000 compounds, 0.61% hits. inhibition, % at 8 µM. purified JNK3 kinase activity, HTS; in the data active = inhibition above about 17%;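 note: 0% = DMSO and 100% = reference inhibitor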
# S1P3 agonist: agonists of human S1P3 receptor | Q99500 | S1P3 NFAT-BLA reporter cells, agonism, FRET ratio; relative to 1 µM S1P, basal subtracted | activation, % at 4.5 µM | 60,000 compounds, 0.1% hits;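 active = activation above the screen-wide mean plus 3 SD, cut at about 4.5% in these data, passing the limit was not always enough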
#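 Measure – % activation relative to 1 µM S1P (100%), per plate · System – stable CHO line with human S1P3, Gα16, NFAT-BLA reporter · Timing – cells plated overnight, compound 4 h 37 °C, substrate 2 h RT · Technique – fluorescent BLA substrate, ex 405 nm, em 460/535 nm ratio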
# S1P1 ag-PAM: agonists and agonism potentiators of human S1P1 receptor | P21453 | activation, % at 9.5 µM | AID 449 | 56,000 compounds, 0.57% hits | S1P1 CRE-bla cells, forskolin, beta-lactamase FRET, potentiator mode; S1P1 agonist co-added at EC20, 2 nM; 100% = saturating reference agonist, 0% = basal;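 active = activation above a cutoff set at the mean activation of all tested compounds plus 3 SD, cut at about 54% in these data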;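 note: forskolin at 4 µM as EC80 and the EC20 agonist is SEW2871; 100% = SEW2871 at its EC100 plus forskolin at EC80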
# Target sequence (P21453 whole entry, looked up): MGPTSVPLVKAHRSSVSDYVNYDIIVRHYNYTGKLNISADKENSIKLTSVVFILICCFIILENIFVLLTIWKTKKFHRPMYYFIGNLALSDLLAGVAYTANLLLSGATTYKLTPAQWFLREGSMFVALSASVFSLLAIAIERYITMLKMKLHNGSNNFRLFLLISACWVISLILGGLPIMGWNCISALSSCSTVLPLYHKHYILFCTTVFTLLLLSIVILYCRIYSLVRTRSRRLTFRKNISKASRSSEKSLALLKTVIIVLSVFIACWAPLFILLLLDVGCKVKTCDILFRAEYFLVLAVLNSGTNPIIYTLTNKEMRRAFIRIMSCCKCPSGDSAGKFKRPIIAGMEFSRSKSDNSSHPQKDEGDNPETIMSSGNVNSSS
# Jurkat viability: cytotoxic compounds reducing Jurkat cell viability; Jurkat E6.1 viability, ATP luminescence, 48 h; inhibition, % at 4 µM; 56,000 compounds, 1.2% hits; AID 463;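 active = inhibition above the mean inhibition of all tested compounds plus 3 SD, cut at about 28% in these data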
# M1 antagonist: blocks the rat M1 muscarinic receptor response to acetylcholine; AID 628; CHO-M1 cells, Fluo-4 calcium, ACh EC80 antagonist mode; hits give low values; B-score at 10 µM; P08482; 64,000 compounds, 3.4% hits;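 active = calcium fluorescence response, raw or row-and-column corrected B-score, differing from the plate sample mean either way at a set confidence level, mostly lower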
# M1 ag: agonists of M1 muscarinic receptor. CHO-M1 cells, Fluo-4 calcium fluorescence, agonist mode; hits give high values. B-score at 10 µM. 64,000 compounds, 3% hits;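 active = fluorescence rise, raw or as B-score row- and column-corrected plate score, outside the 99.7% band of its plate's samples, either direction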
# The depositor's hits bear a star; . = not tested or not shown. Only some compounds are listed: those with a hit (about 7.4% of all), similar ones and a draw of the others.
SMILES,JNK3 blocker,S1P3 agonist,S1P1 ag-PAM,Jurkat viability,M1 antagonist,M1 ag
CC(C)C(NC(=O)C12CC3CC(CC(C3)C1)C2)C(=O)O (stereo not drawn),6.6,0.3,-0.5,-4.9,-0.0515,-1.26
Cc1cc(-n2c(SCCC#N)nnc2-c2cccnc2)ccc1Cl,.,.,.,.,0.00223,-1.26
COc1ccccc1CC(=O)Nc1ccc(O)cc1C(=O)O,9.5,-0.4,.,3.1,-0.0125,0.295
Cn1c(=O)c2c(nc(N3CCN(Cc4ccccc4)CC3)n2CCSc2ncccn2)n(C)c1=O,1.6,0.6,-4.7,8.9,1.2,-0.389
CCOc1ccc(N(CC)S(=O)(=O)c2ccc3c(c2)oc(=O)n3C)cc1,1.8,-0.4,-9.8,66.3*,0.0652,-0.031
O=C(NCCC1=CCCCC1)C1CCN(c2nnc(-n3cccc3)s2)CC1,-0.1,-0.3,-14.5,-5.2,0.123,0.622
COc1cccc(N2C(=O)C(O)=C(C(C)=O)C2c2ccc(OC)c(OC)c2)c1 (stereo not drawn),-4.3,-2.5,6.1,.,0.567*,0.198
Cc1cccc(-c2c3c(=O)n(C)c(=O)n(C)c3cn2CC2CCCO2)c1 (stereo not drawn),-5.9,-1.3,0.1,1.3,-0.104,0.261
CCN(C(=O)c1c(OC)cccc1OC)c1nnc(-c2cccnc2)s1,2.8,1.1,-3.9,6.8,0.12,0.203
COc1ccc(S(=O)(=O)NCc2ccccn2)cc1Cl,-2.5,-1.4,-20.5,3.9,-0.252,-0.966
Cc1cc(C)n(-c2nc3c(c(=O)n(C)c(=O)n3C)n2Cc2cccc(Br)c2)n1,3.7,-1.6,3.0,4.3,-0.155,0.323
Cc1ccc(S(=O)(=O)NC2=NCN(Cc3ccccc3)CN2)cc1,-10.0,-0.4,0.9,-9.7,0.0442,-0.434
COc1ccc(NS(=O)(=O)c2cc(OC)ccc2NC(=O)c2cc(C)oc2C)cc1,4.1,1.0,-33.0,94.0*,-0.028,-0.615
O=C(c1ccco1)N1CCN(C(=O)c2cc(-c3ccccn3)nc3ccc(Cl)cc23)CC1,-4.0,-0.4,-1.6,-5.7,-0.851,5.26*
c1ccc2c(c1)oc1c(N3CCN(Cc4ccc5c(c4)OCO5)CC3)ncnc12,-6.4,-1.2,92.2*,9.6,-2.46,0.782
O=C(CCNc1ccc(Cl)c(C(F)(F)F)c1)c1ccco1,6.2,-1.1,16.5,3.3,-0.555,0.0577
COC(=O)c1sccc1NC(=O)c1ccc(OC)cc1,37.5*,-0.8,-18.8,0.5,-0.881,-0.508
O=C(Cn1cnc2sc(-c3ccccc3)cc2c1=O)NCc1ccco1,1.9,0.0,12.3,42.5*,0.11,0.69
Cc1occc1C(=O)Nc1sc2c(c1C(N)=O)CCCCC2,2.5,-0.7,.,1.5,0.137,-0.0836
Cc1ccsc1C=Nc1ccc(O)cc1,2.5,-0.1,-25.6,47.8*,0.184,-0.409
Cc1c(-c2nc(N)nc(Nc3ccccc3)n2)oc2ccccc12,18.5*,-1.3,-64.4,15.4,-0.759,-0.0281
COC(=O)c1[nH]c2c(c1C)C(=O)CC(c1cccs1)C2 (stereo not drawn),0.4,-0.6,-2.4,97.2*,0.119,0.141
CCC/C(O)=C1\C(=O)CC(C)(C)CC1=Nc1ccc(OC)cc1OC,2.3,-1.2,8.5,86.5*,-0.361,2.15
COc1ccc(C)cc1NC(=O)CN1CCN(c2ccc(F)cc2)CC1,-9.3,-0.4,5.0,-2.8,-0.378,0.164
O=C(NCc1ccccn1)c1ccc(Cn2cc(Br)cn2)o1,1.0,0.6,7.8,0.9,2.32*,0.0587
O=S1(=O)CC(N2CCCCC2)C(N2CCCCC2)C1 (stereo not drawn),2.0,-0.3,-17.2,0.2,-0.0202,-0.291
CCOC(=O)/C=C/S(=O)(=O)c1ccc(NC(C)=O)cc1,-1.1,-2.0,151.7*,52.5*,1.9*,-0.787
COc1cc(C(=O)NCc2cn3ccccc3n2)cc(OC)c1OC,57.9*,-1.3,-24.7,-5.3,-0.29,0
CC1CCN(C(=O)CSCC(=O)Nc2nc(-c3cccs3)cs2)CC1,-8.1,-0.6,2.0,-3.5,-0.961,-0.195
CCCCCn1c(SCC#N)nc2cc(C(=O)NCC3CCCO3)ccc2c1=O (stereo not drawn),-1.2,0.7,-7.0,1.4,0.00153,2.53*

# Screening data: PubChem, several laboratories
